Screens as filed in PubChem BioAssay.
Only some compounds are listed: those with a hit (about 2.4% of all), similar ones and a draw of the others.
Runt-CBFb FRET – blocks binding of human RUNX1 Runt domain to CBFb | Cerulean-Runt/Venus-CBFb FRET ratio 530/480, 1 h | inhibition, % at 20 µM | 220,000 compounds, 0.46% hits;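 active means inhibition over about 50% at 20 µM in the single-dose screen, limit read from the data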;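 further: 0% = DMSO wells and 100% = excess unlabeled CBFb competitor control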
Target sequence (Q01196 whole entry, looked up, the tested form may be a part): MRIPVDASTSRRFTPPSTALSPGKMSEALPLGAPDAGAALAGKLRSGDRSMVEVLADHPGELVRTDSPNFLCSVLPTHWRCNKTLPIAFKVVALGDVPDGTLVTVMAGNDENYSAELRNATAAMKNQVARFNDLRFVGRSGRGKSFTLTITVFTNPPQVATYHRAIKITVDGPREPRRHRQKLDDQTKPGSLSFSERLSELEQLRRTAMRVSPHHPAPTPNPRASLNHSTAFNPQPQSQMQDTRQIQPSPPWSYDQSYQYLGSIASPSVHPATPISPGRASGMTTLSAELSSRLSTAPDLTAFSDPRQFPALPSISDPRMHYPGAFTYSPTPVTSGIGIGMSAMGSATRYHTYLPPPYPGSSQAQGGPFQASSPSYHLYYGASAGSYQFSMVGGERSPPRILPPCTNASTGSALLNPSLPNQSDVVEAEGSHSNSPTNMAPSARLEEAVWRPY
Target sequence (Q13951 whole entry, looked up, the tested form may be a part): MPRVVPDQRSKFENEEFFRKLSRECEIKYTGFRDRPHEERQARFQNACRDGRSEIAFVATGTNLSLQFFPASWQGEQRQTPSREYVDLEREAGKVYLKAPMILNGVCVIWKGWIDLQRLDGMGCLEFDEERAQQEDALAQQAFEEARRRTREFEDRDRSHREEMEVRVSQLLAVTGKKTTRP
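Assay system: Cerulean-tagged RUNX1 Runt domain (FRET donor) fusion protein / Amount: 100 nM each of Venus-CBFb and Cerulean-Runt domain / Medium: Tris buffer pH 7.5 with salts and BSA / Also added: Venus-CBFb 100 nM / Schedule: 1 h complex formation plus 1 h compound treatment, room temperature / Signal: FRET fluorescence / Read-out: loss of energy transfer signal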
Runt-SMMHC FRET – inhibitors of human RUNX1 Runt domain binding to CBFb-SMMHC | Cerulean-Runt/Venus-CBFb-SMMHC FRET ratio 530/480, 1 h | AID 1434 | 220,000 compounds, 0.74% hits | inhibition, % at 20 µM | Q01196+Q13951;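 active means mean inhibition across duplicate retests at 20 µM reaching about 50%, limit read from the data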;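 further: 0% = DMSO wells and 100% = wells with excess untagged CBFb-SMMHC; inhibitors lower the FRET ratio by blocking Runt binding to CBFb-SMMHC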
RanGTP-Impb inh – disruptors of Ran-importin-beta complex formation – biochemical, FRET, CFP-Ran, YFP-importin-beta, homogeneous, primary screen | cell-free CFP-Ran/YFP-importin-beta FRET ratio | inhibition, % (no concentration beside the values) | 300,000 compounds, 1.1% hits;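 active means more than half of the replicate wells show a fall in the fluorescence ratio signal beyond about 16%, limit read from the data, passing the limit was not always enough; inconclusive means exactly half of the replicate wells pass the set limit; inactive means fewer than half of replicates pass the limit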;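 further: 0% = DMSO wells and 100% = Ran loaded with GDP instead of GTP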
LANA-H2B inh – blocks KSHV LANA binding to histone H2A/H2B. Q9QR71. cell-free LANA-H2A/H2B peptide, fluorescence polarization. inhibition, % (no concentration beside the values). 320,000 compounds, 0.6% hits. AID 2629; in the data active means inhibition mostly above about 10%, no sharp cut-off; inactive means mostly below about 6.7%
EBV gp42 block – EBV gp42 inhibition | Fluorescence polarization binding assay, mP read-out | inhibition, % (tested at 21.74 µM) | 220,000 compounds, 0.42% hits; in the data active means inhibition above about 50%
MEX-5 binding – C. elegans MEX-5 TCR-2 RNA binding activity. Q9XUB2. activity score (negative = inhibition of binding), % at 10 µM. 300,000 compounds, 0.38% hits. AID 1832. MEX-5/FITC-TCR2 RNA binding, fluorescence polarization; hits give low values;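 active means inhibition past about -25% in most replicates, and total fluorescence under double the plate's negative control median, limit read from the data; inconclusive means replicates evenly split on the limit, or fluorescence at least double controls; inactive means too little inhibition in most replicates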;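 further: 0% = DMSO and -100% = 5 µM competing unlabeled TCR2 RNA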
Numbers without * were called inactive; ? = inconclusive; . = not tested or not shown.

SMILES	Runt-CBFb FRET	Runt-SMMHC FRET	RanGTP-Impb inh	LANA-H2B inh	EBV gp42 block	MEX-5 binding
c1cncc(CNc2c3c(nc4nnnn24)CCCC3)c1	2	-1	1	18*	-19	-3
COc1ccc(-c2cc(-c3nnc(-c4ccncc4)o3)c3ccccc3n2)cc1	34	70*	3	2	-28	-3
C=CCNC(=O)c1sc(=S)n(-c2ccc(C(=O)OCC)cc2)c1N	43	25	4	40*	-5	2
Cc1ccc(-c2[nH]c3cc(C(N)=O)ccc3c(=O)c2O)cc1	-48	-92	-15	-1	-14	-70*
O=c1[nH]c(=O)c2ncc(-c3ccc(Cl)cc3)nc2[nH]1	54*	85*	-1	-3	-18	-1
CC(=O)Nc1nc2n(n1)C(c1ccc(F)cc1)C=C(c1ccccc1)N2 (stereo not drawn)	-56	-58	-24	-2	33	-17
CCN(CC)c1ccc(NC(=O)CCc2nnc3ccc(N4CCCC4)nn23)c(C)c1	.	.	-2	29*	.	0
COc1cc2cc(NC(C)=O)cc(NCc3ccccc3)c2cc1OC	.	.	1	3	.	1
Cn1c(SCc2cc(=O)[nH]c(C(C)(C)C)n2)nnc1C(F)(F)F	0	-2	-1	-3	-4	3
O=c1[nH][nH]c(=O)c2cc([N+](=O)[O-])ccc12	.	.	.	40*	.	.
Cc1ccc(NC(=S)N2CCCC(O)C2)cc1 (stereo not drawn)	0	1	-5	-4	4	0
COc1cc(Nc2nc(-c3ccccc3)c3cc(C)ccc3n2)cc(OC)c1OC	-7	-13	1	1	-12	-1
O=S(=O)(NCC1(N2CCOCC2)CCCCC1)c1ccc(Cl)cc1C(F)(F)F	.	.	?	-2	.	0
Cc1ccc(NC(=O)COC(=O)CCC(=O)c2cccs2)cc1C	0	3	-2	1	-4	0
O=C(CN1C(=O)NC2(CCCCCC2)C1=O)c1ccc(OC(F)F)cc1OC(F)F	.	.	-3	-1	.	0
CCn1c(O)c(/C=C2\C=Nc3ccccc32)sc1=Nc1ccc(C)cc1	-6	-13	3	3	-2	-10
O=C(N/N=C\C=C\c1ccc2c(c1)OCO2)C1COc2cc3ccccc3cc2O1 (stereo not drawn)	1	2	19*	-8	-6	0
Cc1ccc2nc3sc(C(=O)N4CCOCC4)c(N)c3cc2c1	4	-2	0	1	-3	-44*
Cc1cccn2c(=O)c3cc(C(=O)NCC4CCCO4)c(=N)n(C4CCCC4)c3nc12 (stereo not drawn)	.	.	187*	1	.	-2
C=CCOC(=O)C(C#N)c1nc2ccccc2nc1N1CCN(Cc2ccccc2)CC1 (stereo not drawn)	0	68*	.	1	11	-3
O=C(N/N=C/c1ccco1)c1cc(=O)[nH]c2ccccc12	0	0	?	16*	0	0
NC(=O)c1c(NC(=O)CSc2nnc(-c3ccco3)n2-c2ccccc2)sc2c1CCC2	15	20	-5	3	67*	1
CC(=O)O[C@H]1CC[C@H]2[C@@H]3CCc4cc(O)ccc4[C@H]3CC[C@]12C	-1	-5	?	-14	-5	0
COc1ccc(-c2nn(-c3ccccc3)cc2/C=N/O)cc1	.	.	1	-3	.	1
NS(=O)(=O)c1ccc(NC(=S)NNC(=O)CCC(=O)Nc2ccccc2Cl)cc1	.	.	2	3	.	-31*
SMILES	Runt-CBFb FRET	Runt-SMMHC FRET	RanGTP-Impb inh	LANA-H2B inh	EBV gp42 block	MEX-5 binding
O=C(N/N=C/c1sc2ccccc2c1O)c1ccccc1	-9	-80	8	-7	-235	-4
COC(=O)CC1=C(C(=O)OC)[C@@H](c2ccccc2[N+](=O)[O-])C(C#N)=C(N)O1	2	10	0	1	-3	-4
CCCCC(C(=O)OCC)C(N)Cc1ccc(F)cc1 (stereo not drawn)	-3	-4	?	20*	13	-1
CC(OC(=O)c1cc2c(ccc3ccccc32)oc1=O)c1nc2ccccc2s1 (stereo not drawn)	39	93*	49*	0	-26	-1
Cc1ccccc1-n1c(C)cc(/C=N/Nc2ccc([N+](=O)[O-])cn2)c1C	-14	-24	1	-1	-20	1
O=C(O)c1cc2n(n1)C(C(F)(F)F)CC(C1CC1)N2 (stereo not drawn)	0	2	-4	-1	-26	-1
Cn1c(-c2c(N)n(C3CCCC3)c3nc4ccccc4nc23)nc2ccccc21	-14	-40	?	1	1	1
C=CCN1C(=O)/C(=C/c2ccc(OC)cc2)S/C1=N/c1nccs1	-7	-19	6	-7	-28	1
Cc1cc(C(=O)O)ccc1-c1ccc(/C=C2\SC(=O)N(CC(=O)Nc3ccc4c(c3)OCO4)C2=O)o1	.	.	.	7	.	.
Cc1cccc(N2Cc3ccc(Br)cc3C2)c1	.	.	0	0	.	0
COc1ccc2nc(NC(=O)CSC(C)C(=O)Nc3cc(C)on3)sc2c1 (stereo not drawn)	.	.	4	17*	.	-1
CC(=O)Oc1ccc(N2C(=O)C3C4C=CC(C5CC45)C3C2=O)cc1[N+](=O)[O-] (stereo not drawn)	28	2	1	3	-15	-1
O=Cc1ccc(Sc2ncccn2)o1	0	0	.	.	-7	.
CCOCCCNC(=S)N1CCCN(c2nc3cc(C)cc(C)c3cc2C#N)CC1	10	30	1	0	1	0
N#Cc1c(NC(=O)CSc2nnc(-c3ccco3)n2-c2ccccc2)sc2c1CCC2	12	13	2	4	-16	-2
CC(=O)N1CCC(N2CCN(Cc3ccc(C)cc3)C(CCO)C2)CC1 (stereo not drawn)	-1	3	3	77*	-2	-1
CC(=O)[C@]1(O)Cc2c(O)c3c(c(O)c2[C@@H](O[C@H]2C[C@H](N)[C@H](O)[C@H](C)O2)C1)C(=O)c1ccccc1C3=O	.	.	-228	49*	.	?
Cc1cc(/C=N/Nc2ccc([N+](=O)[O-])cn2)c(C)n1-c1ccc(C(=O)O)cc1	-14	-46	5	6	61*	-2
O=C(O)CCCC(=O)N1CCN(c2nc(-c3ccccc3)c3ccccc3n2)CC1	14	14	20*	-3	-6	-1
CN(CC(=O)Nc1ccc(Cl)c(C(F)(F)F)c1)C(=O)Cn1cc([N+](=O)[O-])ccc1=O	.	.	.	3	.	.
CC(C)c1ccc(/C=C(\NC(=O)c2ccccc2)C(=O)NCCCN2CCOCC2)cc1	-2	0	8	2	-12	-1
O=C(c1ccc([N+](=O)[O-])cc1)N1CCCC1	0	0	8	-3	-5	-4
O=C(NCCN1CCOCC1)c1cc2c(=O)n3ccccc3nc2n1Cc1ccccc1	20	48	6	-1	-7	-2
